Source: publication PMC6092455 (International Journal for Parasitology: Drugs and Drug …, 2018)
Entries after “also recorded” stand apart in the source; their conditions may differ.

Assays:
B. microti [1] = test: Parasitemia in B. microti infected mice treated on 5 and 6 DPI; assay type: in vivo, Babesia microti; conditions: BALB/c mice, 0.75 mg/kg i.p. on 5 and 6 DPI
How it was run: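 Eight female BALB/c mice infected i.p. with B. microti-infected blood (150 µl, 50% parasitemia, ~800 × 10⁶ infected RBCs). Test compound at 0.75 mg/kg in PBS, or vehicle, given i.p. on 5 and 6 DPI (four mice per group). Parasitemia read as percent from thin blood smears taken by tail snip; blood collected on 7 DPI.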

PMJ2R mouse macrophages = test: Cell viability assay, PMJ2R mouse macrophages; assay type: cell-based; conditions: 200 nM, 48 h
How it was run: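 PMJ2R macrophages grown in RPMI 1640 with gentamicin, amphotericin B and 10% heat-inactivated FCS. Serially diluted test compound added to cultures, with 0.004% DMSO in medium as control. Medium changed every 12 h; 48 h at 37 °C, 5% CO₂. Calcein AM (live) and ethidium homodimer III (dead) staining, counted by flow cytometry. Triplicate cultures; mean ± SD; unpaired t-test.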

[2] = target: T1, B. divergens proteasome β5 subunit (chymotrypsin-like activity) (Babesia divergens, UniProt A0AAD9GDK3); test: Suc-LLVY-AMC proteasome activity assay with B. divergens crude cell lysates; assay type: biochemical; conditions: for inhibition at 1 µM: read-out: Reduction of Suc-LLVY-AMC measured activity
T1 sequence (A0AAD9GDK3 69-280): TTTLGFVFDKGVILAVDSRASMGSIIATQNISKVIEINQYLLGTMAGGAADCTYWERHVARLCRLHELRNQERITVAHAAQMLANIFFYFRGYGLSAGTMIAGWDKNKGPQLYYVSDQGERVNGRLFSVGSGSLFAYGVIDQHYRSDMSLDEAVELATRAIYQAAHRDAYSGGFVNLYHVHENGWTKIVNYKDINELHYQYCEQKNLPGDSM
How it was run: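 Crude lysate made from B. divergens-infected RBCs (~15% parasitemia): saponin lysis, PBS washes, sonication in 20 mM HEPES pH 8.0, 1 µM E64, 0.03% SDS, 1 mM ATP; pooled from 10 cultures. Lysate pre-incubated 30 min at 37 °C with 1 µM test compound. Then 10 µM Suc-LLVY-AMC added; fluorescence 360/465 nm read every 1 min for 1 h at 37 °C. Run in triplicate.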

[3] = rats; ref Yang et al., 2011; cited from earlier work
HeLa cells = test: Cell toxicity assay, HeLa cells; assay type: cell-based, human; conditions: for IC50: Homo sapiens, HeLa, 48 h, read-out: IC50 values, HeLa cells, 48 h, AlamarBlue
B. microti [4] = test: Pre-treatment of B. microti infected red blood cells prior to mouse infection; assay type: in vivo, Babesia microti; conditions: infected blood pre-treated with 400 nM for 1 h
How it was run: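 Infected blood pooled from three B. microti-infected mice (50% parasitemia). Exposed to test compound at 400 nM final, or to matching DMSO, for 1 h at 37 °C, 5% CO₂. Then injected i.p. (150 µl, 800 × 10⁶ infected RBCs) into three treated and three control BALB/c mice. Parasitemia counted daily for 8 DPI on Diff-Quik thin smears; Cmax and Tmax calculated in R.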

[5] = system: B. microti proteasome (chymotrypsin-like activity); test: Suc-LLVY-AMC activity assay on B. microti lysates from treated mice; assay type: in vivo, Babesia microti; conditions: mice treated 0.75 mg/kg on 5 and 6 DPI, pooled blood collected 7 DPI
B. microti [6] = test: Treatment of B. microti infected mice; assay type: in vivo, Babesia microti
How it was run: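 Six female BALB/c mice (~20 g) infected i.p. with 150 µl B. microti-infected blood (50% parasitemia, ~800 × 10⁶ infected RBCs). Dosed i.p. daily from 1 to 7 DPI with test compound at 0.75 mg/kg in PBS or with vehicle (150 µl; three mice each). Activity and appearance observed. Parasitemia counted daily to 15 DPI on tail-snip thin smears. AUC (Riemann sums), Cmax and Tmax compared by t-test.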

[7] = BALB/c mice, 0.75 mg/kg i.p. daily 1-7 DPI

| SMILES | Parasite load (parasitemia, mean) at 5 DPI (B. microti [1]; 5 DPI) [%] | Parasite load (parasitemia, mean) at 7 DPI (B. microti [1]; 7 DPI) [%] | Toxicity to PMJ2R macrophages (PMJ2R mouse macrophages) | Survival rate of PMJ2R cells (PMJ2R mouse macrophages; medium changed every 12 h) [%] | Reduction of Suc-LLVY-AMC measured activity ([2]; 1 μM inhibitor, pilot experiments (data not shown)) | inhibition at 1 µM [2] [%] | Plasma clearance [3] [mL/min/kg] | Terminal half-life [3] [min] | Tissue distribution [3] | IC50 (HeLa cells) [nM] | Fold more potent against B. divergens compared to HeLa (HeLa cells; ratio of IC50 values HeLa / B. divergens ex vivo culture) | Reduction of Cmax (parasitemia) on Tmax (7 DPI) compared to control group (B. microti [4]) [%] | Reduction of Suc-LLVY-AMC activity in B. microti lysates compared to untreated control [5] [%] | Adverse effects on spontaneous activity and physical appearance of mice (B. microti [6]; [7]) | Peak parasitemia levels and area under curve (AUC) compared to PBS (B. microti [6]; [7]) | Microscopic appearance of non-parasited RBCs (B. microti [6]; BALB/c mice, 0.75 mg/kg i.p. daily 1-7 DPI (data not shown)) | Parasitemia on 5, 6 and 7 DPI compared to untreated control (B. microti [6]; daily intra-peritoneal treatment of infected mice) |
| --- | --- | --- | --- | --- | --- | --- | --- | --- | --- | --- | --- | --- | --- | --- | --- | --- | --- |
| CC(C)C[C@H](NC(=O)[C@H](CCc1ccccc1)NC(=O)CN1CCOCC1)C(=O)N[C@@H](Cc1ccccc1)C(=O)N[C@@H](CC(C)C)C(=O)[C@@]1(C)CO1 [Carfilzomib] | 47.4 ± 6.3 | 41.5 ± 2.9 | did not show any toxicity; also recorded: did not affect cell viability | 71.1 | completely inhibiting this activity | > 90 | 195 to 319 | 5 to 20 | rapid and wide tissue distribution | 59 ± 36 | 2–3.5 fold | 31.2 | 33 | no adverse effects | significantly reduced | did not change | lower parasitemia |
| CC(C)C[C@H](NC(=O)[C@H](Cc1ccccc1)NC(=O)c1cnccn1)B(O)O [Bortezomib, bortezomib] | – | – | – | – | – | 96 | – | – | – | 7 ± 1 | – | – | – | – | – | – | – |
